Experimental findings from ChEMBL document CHEMBL1140745, “Rationalizing the activities of diverse cholecystokinin 2 receptor antagonists using molecular field points” (J Med Chem, 2008) are described below.

By Ki is commonly meant the equilibrium dissociation constant of an inhibitor or competing ligand from its target. A low value points to higher affinity. Usually pKb stands for the Kb on a negative log10 scale, so that one unit is a factor of ten. Low values mean a high Kb, high ones a low Kb.

Residues, ends and D or L forms follow the SMILES beside them. *: point of attachment. NHPhenethyl = c1ccc(CCN*)cc1; Boc = CC(C)(C)OC(=O)*

Test [1] addresses T1, Cholecystokinin receptor type A (Cavia porcellus, UniProt Q63931).
T1 sequence (Q63931 whole entry): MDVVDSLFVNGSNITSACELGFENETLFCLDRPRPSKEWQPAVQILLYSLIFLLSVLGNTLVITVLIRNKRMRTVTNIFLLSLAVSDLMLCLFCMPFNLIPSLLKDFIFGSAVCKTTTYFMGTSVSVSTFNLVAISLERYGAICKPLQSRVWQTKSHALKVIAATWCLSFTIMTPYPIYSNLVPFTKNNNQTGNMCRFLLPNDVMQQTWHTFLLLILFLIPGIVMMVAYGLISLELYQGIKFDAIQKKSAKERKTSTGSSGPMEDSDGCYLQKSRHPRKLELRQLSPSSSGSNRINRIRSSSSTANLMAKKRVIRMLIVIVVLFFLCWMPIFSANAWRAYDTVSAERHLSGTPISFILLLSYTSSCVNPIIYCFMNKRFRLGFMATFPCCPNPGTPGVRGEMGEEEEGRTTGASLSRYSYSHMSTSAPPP
Put plainly: Displacement of [125I]BH-CCK-8S from […] expressed in guinea pig pancreatic cells. The test is classed as cell-based. An outline of the steps: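 Radioligand competition binding on guinea pig pancreas cell homogenates, using 20 pM [125I]BH-CCK-8S as the tracer. Affinity is reported as pKi. Results come from at least three separate experiments.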
Background: Displacement assays read how much labelled ligand stays bound in the presence of the test substance.

Test [2] concerns the target T2, Gastrin/cholecystokinin type B receptor (Rattus norvegicus) (UniProt P30553).
T2 sequence (whole entry): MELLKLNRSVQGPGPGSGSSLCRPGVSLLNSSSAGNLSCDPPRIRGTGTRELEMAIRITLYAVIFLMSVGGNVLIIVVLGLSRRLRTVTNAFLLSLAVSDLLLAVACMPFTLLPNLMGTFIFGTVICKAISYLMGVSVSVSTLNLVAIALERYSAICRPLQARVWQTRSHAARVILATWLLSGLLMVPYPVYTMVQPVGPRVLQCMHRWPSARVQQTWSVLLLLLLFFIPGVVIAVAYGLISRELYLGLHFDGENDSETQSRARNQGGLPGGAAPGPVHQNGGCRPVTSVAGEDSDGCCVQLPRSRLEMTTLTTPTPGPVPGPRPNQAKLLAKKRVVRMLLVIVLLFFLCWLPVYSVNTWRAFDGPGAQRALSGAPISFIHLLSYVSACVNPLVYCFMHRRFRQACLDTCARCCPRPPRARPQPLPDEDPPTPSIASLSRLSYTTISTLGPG
The following applies: Stomach.

`C[C@](Cc1c[nH]c2ccccc12)(NC(=O)OC1[C@H]2C[C@@H]3C[C@@H](C[C@H]1C3)C2)C(=O)NC[C@H](NC(=O)CCC(=O)O)c1ccccc1` (stereo partly specified) [CI-988] showed a Ki in test [1] of 631 nM.

For the compound `CNc1cccc(NC(=O)N[C@@H]2N=C(c3ccccn3)c3ccccc3N(CC(=O)C(C)(C)C)C2=O)c1` [NETAZEPIDE], in test [1], the Ki is 398 nM. In addition, in test [2], the negative logarithm of the Kb (pKb) was determined as 9.9.

`O=C(O)c1cccc(NC(=O)c2nc(C3CCCCC3)[nH]c2COC23CC4CC(CC(C4)C2)C3)c1` came in with a pKb in test [2] of 9.1.

`Cc1cccc(NC(=O)N[C@@H]2N=C(c3ccccc3)c3ccccc3N(C)C2=O)c1` [L-365260] showed a Ki in test [1] of 316 nM. In test [2], this compound displayed a pKb of 7.6.

As for `C[C@@H](NC(=O)C[C@@H]1CCCN1C(=O)C1C2c3ccccc3C(c3ccccc32)C1C(=O)NCC12CC3CC(CC(C3)C1)C2)C(=O)O` (stereo partly specified), the affinity in test [1], expressed as Ki, was 25100 nM. For the same compound, the pKb in test [2] was found to be 7.3.

On to `O=C(O)c1cc(NC(=O)[C@H](Cc2ccc(I)cc2)NC(=O)c2cc3cc[nH]c3cc2C(=O)NCC23CC4CC(CC(C4)C2)C3)cc(C(=O)O)c1`, for which the inhibition constant Ki in test [1] is 2000 nM. In test [2], this compound displayed a pKb of 9.1.

Compound `COc1ccc(CCNC(=O)[C@H](CC(=O)O)NC(=O)[C@H](Cc2ccc3ccccc3c2)NC(=O)[C@H](Cc2c[nH]c3ccccc23)NC(=O)OC(C)(C)C)cc1` showed a Ki in test [1] of 63.1 nM. The compound also showed a pKb in test [2] of 5.4.

For the compound `Cn1ccc2cc(C(=O)N[C@@H](Cc3ccccc3)C(=O)Nc3cc(C(=O)O)cc(C(=O)O)c3)c(C(=O)NCC34CC5CC(CC(C5)C3)C4)cc21`, the Ki in test [1] is 3980 nM. In test [2], this compound registered a pKb of 9.8.

In turn, `O=C(O)c1cc(NC(=O)[C@H](Cc2ccccc2)NC(=O)c2cc3cc[nH]c3cc2C(=O)NC2CCCCCC2)cc(C(=O)O)c1` gave a Ki in test [1] of 3160 nM. In test [2], this compound displayed a pKb of 9.3.

`CC(=O)N1[C@H](CC23CC4CC(CC(C4)C2)C3)C(=O)N(Cc2ccccc2)c2ccccc2C(=O)C[C@H]1C(=O)NCC(=O)O` showed a Ki in test [1] of 7940 nM. In test [2], this compound showed a pKb of 6.8.

Compound `Nc1cccc2cc(C(=O)N[C@@H](Cc3ccccc3)C(=O)Nc3cc(C(=O)O)cc(C(=O)O)c3)c(C(=O)NCC34CC5CC(CC(C5)C3)C4)cc12` gave a Ki in test [1] of 2510 nM. In test [2], the pKb amounted to 9.

Compound `Nc1cccc2cc(C(=O)NCC34CC5CC(CC(C5)C3)C4)c(C(=O)N[C@@H](Cc3ccccc3)C(=O)Nc3cc(C(=O)O)cc(C(=O)O)c3)cc12` gave a Ki in test [1] of 2510 nM. The pKb in test [2] was found to be 8.2.

In turn, `O=C(O)c1cc(NC(=O)[C@H](Cc2ccccc2)NC(=O)c2cc3cc[nH]c3cc2C(=O)NCC23CC4CC(CC(C4)C2)C3)cc(C(=O)O)c1` gave a pKb in test [2] of 9.3.

Take `CC(C)C[C@H](NC(=O)[C@H](Cc1c[nH]c2ccccc12)NC(=O)OC(C)(C)C)C(=O)N[C@@H](CC(=O)O)C(=O)NCCc1ccccc1` (Boc-Trp-Leu-Asp-NHPhenethyl): in test [1], the inhibitory constant (Ki) was 7940 nM. This compound also came in with a pKb in test [2] of 6.9.

The compound `CN1C(=O)[C@H](NC(=O)Nc2cccc(-c3nnn[nH]3)c2)N=C(c2ccccc2)c2ccccc21` showed an inhibitory constant (Ki) in test [1] of 316 nM. The pKb in test [2] is 8.4.

For `O=C1NN(C(=O)Nc2ccc(Br)cc2)[C@H](c2ccccc2)[C@H]1c1ccccc1`, in test [1], the Ki is 20000 nM. The pKb in test [2] came out at 5.9.

`O=C(O)c1cccc(NC(=O)c2nc(-c3ccccc3)[nH]c2CC23CC4CC(CC(C4)C2)C3)c1` showed a Ki in test [1] of 1260 nM. Further, the pKb in test [2] came to 6.6.

In test [1], `O=C(O)c1cc(NC(=O)[C@H](Cc2ccccc2)NC(=O)c2cc3sccc3cc2C(=O)NCC23CC4CC(CC(C4)C2)C3)cc(C(=O)O)c1` had a Ki of 794 nM. The same compound gave a pKb in test [2] of 9.4.

As for `O=C(O)c1cc(NC(=O)[C@H](Cc2ccccc2)NC(=O)C2C3c4ccccc4C(c4ccccc43)C2C(=O)NCC23CC4CC(CC(C4)C2)C3)cc(C(=O)O)c1` (stereo partly specified), the pKb in test [2] is 8.3.

In the case of `O=C(O)c1cc(NC(=O)[C@H](Cc2ccccc2)NC(=O)c2cc3ccccc3cc2C(=O)NCC23CC4CC(CC(C4)C2)C3)cc(C(=O)O)c1`, the pKb in test [2] was 8.2.

Compound `O=C(O)C1C2c3ccccc3C(c3ccccc32)C1C(=O)NCC12CC3CC(CC(C3)C1)C2` (stereo unspecified) came in with a pKb in test [2] of 5.6.
